An excerpt weighted towards active compounds, which were near 4.1% of everything screened.
KCC2 mod: modulates chloride dependent transport by human KCC2. AID 1456. 190,000 tested, 2.2% active. B-score of Tl+ flux slope (higher = more flux/activation; lower = inhibition) at 10 µM. KCC2 cells, thallium flux FluoZin-2 fluorescence. Q9H2X9;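 active means thallium flux slope and its plate-corrected score both differing from the plate sample mean at a set confidence after two filtering rounds, in either direction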;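 further: slope of fluorescence scaled to starting intensity during 10 to 20 s after thallium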
KCNK3 block: human KCNK3 channel inhibition, primary screen; CHO-KCNK3 thallium flux, FluxOR fluorescence; active compounds read low; B-score at 10 µM; O14649; 340,000 tested, 0.84% active;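 active means B-score under library mean minus 4 SD, starting fluorescence ratio at most library mean plus 5 SD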;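 further: more negative B-score means stronger inhibition of thallium flux through KCNK3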
Target sequence (O14649 whole entry, looked up): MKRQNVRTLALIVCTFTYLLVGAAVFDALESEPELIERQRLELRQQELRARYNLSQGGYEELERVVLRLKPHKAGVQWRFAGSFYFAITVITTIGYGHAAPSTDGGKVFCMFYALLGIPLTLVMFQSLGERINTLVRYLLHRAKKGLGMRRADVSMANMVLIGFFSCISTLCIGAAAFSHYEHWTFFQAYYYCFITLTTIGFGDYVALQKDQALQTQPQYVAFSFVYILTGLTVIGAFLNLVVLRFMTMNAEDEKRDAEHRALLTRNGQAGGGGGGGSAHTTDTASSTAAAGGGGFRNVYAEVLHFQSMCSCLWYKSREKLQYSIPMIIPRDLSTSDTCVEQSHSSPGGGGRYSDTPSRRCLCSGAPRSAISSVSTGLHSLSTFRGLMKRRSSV
KCNK9 block: inhibitors of human KCNK9 two-pore domain potassium channel; Q9NPC2; HEK293 KCNK9, FluxOR thallium flux fluorescence; active compounds read low; AID 488922; 310,000 tested, 1.2% active; B-score at 10 µM;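 active means ratio B-score over 3 SD below the library mean, with starting fluorescence within 5 SD of its mean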;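 further: negative B-score means less thallium flux so channel inhibition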
Target sequence (Q9NPC2 whole entry, looked up, the tested form may be a part): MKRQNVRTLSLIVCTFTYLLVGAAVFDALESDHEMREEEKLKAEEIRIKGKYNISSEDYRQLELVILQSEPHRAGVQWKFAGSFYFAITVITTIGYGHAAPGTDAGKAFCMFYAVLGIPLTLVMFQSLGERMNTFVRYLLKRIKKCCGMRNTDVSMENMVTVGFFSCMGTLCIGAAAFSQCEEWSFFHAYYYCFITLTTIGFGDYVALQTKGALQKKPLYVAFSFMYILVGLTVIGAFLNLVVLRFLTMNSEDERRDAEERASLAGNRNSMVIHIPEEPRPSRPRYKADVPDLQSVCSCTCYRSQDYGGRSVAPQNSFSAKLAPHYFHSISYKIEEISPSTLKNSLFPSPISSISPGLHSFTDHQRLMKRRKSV
KCNQ1 inh: human KCNQ1 channel inhibition; B-score at 10 µM; P51787; CHO-K1 KCNQ1, FluxOR thallium flux fluorescence; active compounds read high; 310,000 tested, 1.3% active;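 active means compounds whose thallium flux B-score, printed positive for inhibition, exceeds three library SD while starting fluorescence stays within three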;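 further: channel opened by potassium depolarization with thallium stimulus after 20 min compound exposure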
hERG rescue: compounds protecting human hERG from proarrhythmic drug block. 310,000 tested, 0.51% active. AID 1511. CHO-hERG, FluxOR thallium flux, dofetilide IC70 present. activation (rescue from dofetilide block), less the hit threshold, % at 10 µM. Q12809;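 active means activation above the mean of controls blocked by dofetilide plus 5 SD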;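 further: thallium influx through hERG after potassium depolarization seen as dye fluorescence rise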
KCNQ1 act: potentiators or activators of human KCNQ1 potassium channel | CHO-K1 KCNQ1, thallium flux FluxOR fluorescence; active compounds read high | B-score at 10 µM | 310,000 tested, 0.35% active | AID 2648;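 active means fluorescence ratio B-score, a plate-corrected score, at least three library SD, with initial intensity B-score within 5 SD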
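assay system = CHO-K1 cells stably expressing KCNQ1 | medium = assay buffer, equal DMSO in all wells | timing = 37 °C overnight plating, 90-min dark dye load, 20-min compound pretreatment | measured by = kinetic FluxOR thallium fluorescence, 10-s 1-Hz baseline, 110-s post-stimulus read | measure = fluorescence change relative to baseline, converted to B score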
KCC2 sec1: confirmation of human KCC2 transport modulators. normalised thallium flux (F/F0 slope) at 10 µM. HEK293-KCC2, thallium flux, FluoZin2 fluorescence; active compounds read high. shares compounds with KCC2 mod. 3,700 tested, 15% active. AID 1713;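 active means thallium flux slope above the same plate's solvent-only control mean plus 3 SD; inconclusive means the two replicate wells disagree; inactive means no significant difference from solvent-only control wells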
KCC2 bumet counter: thallium flux persisting under bumetanide in KCC2 cells, counter-screen secondary assay. shares compounds with KCC2 mod. HEK293-KCC2 + bumetanide/ouabain, thallium flux FluoZin2; active compounds read high. normalized thallium flux at 10 µM. 3,700 tested, 49% active. AID 1714;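 active means thallium entry rate above the same plate's blocked-transporter control wells by more than 3 SD; inconclusive means the two repeat wells disagree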;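 further: raw slope of fluorescence over initial fluorescence between 10 and 20 s after thallium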
KCC2 sec2: KCC2 (human) modulation, second secondary assay; shares compounds with KCC2 mod; HEK293-KCC2, thallium flux FluoZin2 fluorescence; actives lie on both sides; F/F0 rise rate, 10–20 s post-thallium; normalized thallium flux at 10 µM; 3,700 tested, 23% active; AID 1715;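 active means thallium flux slope more than 3 SD above or below the plate's solvent-only control mean, mostly below; inconclusive means the two repeat wells disagreed; inactive means no significant shift from solvent-only controls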;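 further: raw slope with 0.1% DMSO as baseline and bumetanide as block control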
HEK counter1: acts in parental HEK cells, KCC2 counter-screen; shares compounds with KCC2 mod; HEK293 parental cells, thallium flux FluoZin2, ouabain; baseline-ratio fluorescence slope, 10–20 s after thallium; thallium flux rate (normalised fluorescence) at 10 µM; 3,700 tested, 46% active; AID 1716;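 active means thallium flux rate significantly above the same plate's solvent-only control wells, beyond their mean plus 3 SD; inconclusive means the two replicate wells gave conflicting results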
KCC2 ouabain: KCC2 (human) modulation, ouabain retest. shares compounds with KCC2 mod. raw Tl+ flux slope (below DMSO = inhibition, above = activation) at 10 µM. 3,700 tested, 48% active. HEK293-KCC2, thallium flux FluoZin2 fluorescence; bidirectional: low = inhibitor, high = activator;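 active means thallium flux slope beyond 3 SD from same-plate DMSO control mean in most replicates, usually higher, sometimes lower; inconclusive means repeat tests gave conflicting results; inactive means no significant difference from controls in most replicates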;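 further: slope of initial-normalized fluorescence between seconds 10 and 20 after thallium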
HEK counter2: acts in parental HEK cells, second KCC2 counter-screen | HEK293 parental, thallium flux FluoZin-2 fluorescence slope | AID 1718 | thallium flux slope at 10 µM | 3,700 tested, 33% active | shares compounds with KCC2 mod;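 active means thallium flux slope above the same plate's solvent-control mean plus 3 SD in both duplicate wells; inconclusive means duplicate wells that disagreed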;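 further: run without ouabain in cells lacking the KCC2 cotransporter; slope of fluorescence scaled to its starting value between 10 and 20 s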
Active calls of the source: *; i = inactive; ? = inconclusive; . = no result given.

SMILES | KCC2 mod | KCNK3 block | KCNK9 block | KCNQ1 inh | hERG rescue | KCNQ1 act | KCC2 sec1 | KCC2 bumet counter | KCC2 sec2 | HEK counter1 | KCC2 ouabain | HEK counter2
COc1ccc(OC)c(NS(=O)(=O)c2c(C(=O)N3CCCCCC3)c(C)n(C)c2C)c1 | . | i | i | i | -8.5 | i | . | . | . | . | . | .
Cc1ccc(C(=O)NC(=S)Nc2ccc(N3CCN(C(=O)c4ccco4)CC3)cc2)cc1 | . | i | i | i | -9.6 | i | . | . | . | . | . | .
Cc1ccsc1/C=N\NC(=O)c1ccc2c(c1)OCO2 | 5.91* | i | i | i | -13.2 | i | 0.00656 | 0.00635* | 0.0272 | 0.0107* | 0.0196 | ?
O=C1N=c2ccccc2=C1c1sc(=S)n(NC(=O)c2cccc(O)c2)c1O | -0.86 | i | i | i | -4.3 | i | . | . | . | . | . | .
CNc1oc(Cc2cccc3ccccc23)nc1C#N | . | i | i | i | -12.9 | i | 0.0112 | 0.00819* | ? | 0.00791 | 0.0145* | ?
CCN1CCc2c(C#N)c(N3CCCCC3)nc(NCc3ccccc3)c2C1 | 0.663 | i | i | i | -21.4 | i | . | . | . | . | . | .
COc1ccc(N2CCN(C(=O)C3CCC(Cn4c(=S)[nH]c5ccccc5c4=O)CC3)CC2)cc1 (stereo not given) | 2.82* | i | i | i | -12.5 | i | 0.00654 | 0.0136* | 0.0376 | 0.0138* | ? | 0.0153*
CCOC(=O)c1ccccc1NC(=O)COC(=O)CCC(=O)c1ccc(C)cc1 | . | i | i | i | -15.8 | i | . | . | . | . | . | .
CCOCCCNC(=O)/C(C#N)=C/c1cc(Br)c(O)c(Br)c1 | -4.01* | i | i | i | -12.1 | i | 0.00726 | 0.00398 | 0.0294 | 0.00694 | 0.017 | 0.00962
COC(=O)c1ccccc1NC(=S)NC(=O)COc1ccc(C(C)C)cc1 | 9.71* | i | i | i | -4.9 | i | 0.0107 | 0.0174* | 0.0346 | 0.0192* | 0.0356* | 0.0118
CCc1nnc(NC(=O)c2ccc3ccccc3n2)s1 | 6.44* | i | i | i | -7.8 | i | ? | 0.0266* | 0.0307 | 0.0126* | ? | 0.0107*
O=S(=O)(Nc1ccc(-n2cnnn2)cc1)c1cccc(Cl)c1 | . | i | . | . | . | . | . | . | . | . | . | .
CCCC(=O)Nc1nnc(S(=O)(=O)N(CC)c2ccccc2)s1 | . | i | i | i | -2.9 | i | . | . | . | . | . | .
O=C(COC(=O)C1COc2ccccc2O1)Nc1ccccc1OC(F)F (stereo not given) | . | i | . | . | . | . | . | . | . | . | . | .
COc1ccc(C(=O)NC(CC(C)C)C(=O)O)cc1OC (stereo not given) | -0.175 | i | i | i | -4.7 | i | . | . | . | . | . | .
Cc1cc2nc(N3C(=O)CNC3=S)sc2cc1C | 19* | i | i | i | -5.2 | i | 0.0188* | 0.0579* | 0.038 | 0.0257* | 0.0406* | 0.015*
O=C(Nn1c(O)c(C=C2N=c3ccccc3=N2)sc1=S)c1ccccc1Cl | -4.38* | i | i | i | -10.4 | i | 0.0169 | 0.00483 | 0.0203* | 0.0077 | 0.0136 | 0.0118
CCOC(=O)C(CC)(CCC(=O)O)c1csc(Nc2ccc(C)cc2)n1 (stereo not given) | -2.89* | i | i | i | -1.2 | i | 0.0175 | 0.00447 | 0.0291 | 0.006* | 0.0145 | 0.00965
CC(=O)Nc1ccc(NC(=O)CSc2nnc(NC(=O)C3CC(=O)N(c4ccc(F)cc4)C3)s2)cc1 (stereo not given) | . | i | i | i | -2.8 | i | . | . | . | . | . | .
CC(OC(=O)C1CC1C)C(=O)Nc1ccc(Cl)cn1 (stereo not given) | . | i | . | . | . | . | . | . | . | . | . | .
O=C1c2ccc([N+](=O)[O-])cc2C(=O)N1c1ccc(Cl)cn1 | 0.921 | i | i | i | -11.0 | i | . | . | . | . | . | .
COc1ccc(CN2C(=O)C(Cc3ccccc3)Nc3ncnc(N4CCc5ccccc5C4)c32)cc1 (stereo not given) | . | . | i | i | -14.1 | i | . | . | . | . | . | .
COc1cccc(CC(=O)OCC(=O)NC(C)c2ccc(F)cc2)c1 (stereo not given) | . | i | . | . | . | . | . | . | . | . | . | .
Cc1nnc(SCC(=O)c2cc(C)n(-c3ccc4c(c3)OCO4)c2C)s1 | -3.28* | i | i | i | -7.9 | i | ? | 0.00307* | 0.0316 | ? | 0.0222 | 0.0094
O=C1CC(c2ccc(O)cc2)Oc2cc(O)cc(O)c21 (stereo not given) | -0.024 | i | i | i | -6.7 | i | . | . | . | . | . | .
SMILES | KCC2 mod | KCNK3 block | KCNK9 block | KCNQ1 inh | hERG rescue | KCNQ1 act | KCC2 sec1 | KCC2 bumet counter | KCC2 sec2 | HEK counter1 | KCC2 ouabain | HEK counter2
Cc1ccc(CN2C(=O)C(Cc3ccccc3)Nc3ncnc(N4CCN(c5ccccc5)CC4)c32)cc1 (stereo not given) | . | i | i | i | -13.9 | i | . | . | . | . | . | .
O=C(CSc1ccc(-c2ccc(F)cc2)nn1)N1CCCCC1 | -5.29* | i | i | i | -4.9 | i | 0.00631 | 0.005 | 0.026 | 0.00753 | 0.0144* | 0.0104
CCCn1c(O)c(N=Nc2ccc3ccccc3n2)c2ccccc21 | -4.99* | i | i | i | -7.5 | i | 0.0103 | 0.0106* | 0.0301 | 0.00869* | 0.0208 | 0.0106
CC(=O)Nc1ccccc1NC(=O)CN(C)S(=O)(=O)c1ccc(C)cc1 | 0.636 | i | i | i | -7.2 | i | . | . | . | . | . | .
CCOC(=O)n1c(O)c(N=NC(N)=S)c2cc(C)ccc21 | 17.8* | i | i | i | -10.8 | i | 0.0159 | 0.0384* | ? | 0.0143* | 0.0311* | 0.0163*
Cc1cc(NC(=O)CSc2ccnc(=O)[nH]2)no1 | . | i | i | i | -2.3 | i | . | . | . | . | . | .

Source: PubChem BioAssay
